Data: ChEMBL document CHEMBL4266010, “Synthesis, Biological Evaluation of Fluorescent 23-Hydroxybetulinic Acid Probes, and Their Cellular Localization Studies” (ACS Med Chem Lett, 2018)
Calls of active or inactive are those of the source. The calls are words filed in the database; no cut-off is given here.

Columns and labels:
[1] = Antiproliferative activity against HELF after 72 hrs by MTT assay; set-up: species or system Homo sapiens
How it was run: (§1)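 MTT assay on B16F10 mouse skin melanoma, MCF-7 human breast cancer and Helf human embryonic lung fibroblast cells. Doxorubicin served as reference. Values are mean ± SD of three independent experiments.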

B16-F10 [2] = assay: Antiproliferative activity against mouse B16F10 cells after 72 hrs by MTT assay; format: functional, cell-based; settings: B16-F10, 72 h; how it was run: as §1
MCF7 = assay: Antiproliferative activity against human MCF7 cells after 72 hrs by MTT assay; format: functional, cell-based; settings: MCF7, 72 h; how it was run: as §1
B16-F10 [3] = assay: Induction of apoptosis in mouse B16F10 cells assessed as increase in caspase-3 protein expression at 1.5 to 6 uM after 48 hrs by Western blot analysis; format: functional, cell-based
How it was run: (§2)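 B16F10 cells treated with parent acid (0, 7.5, 15, 30 μM) or probe (0, 1.5, 3.0, 6.0 μM). Bax, Bcl-2, cytochrome c, caspase 3 and caspase 9 detected by Western blot with GAPDH loading control. Band density normalized to GAPDH as relative expression. Values are mean ± SD of three independent experiments; P values for control vs treated.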

[4] = Drug uptake in mouse B16F10 cells at 10 uM up to 240 mins mins by flow cytometry; format: ADME, cell-based; settings: b16-f10, 4 h
How it was run: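 Live B16F10 cells incubated with 10 μM coumarin probe over a time course (0–120 min and beyond). Intracellular fluorescence intensity quantified by flow cytometry.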

B16-F10 [5] = assay: Induction of apoptosis in mouse B16F10 cells assessed as increase in cytochrome-c protein expression at 1.5 to 6 uM after 48 hrs by Western blot analysis; format: functional, cell-based; how it was run: as §2
B16-F10 [6] = assay: Induction of apoptosis in mouse B16F10 cells assessed as decrease in Bcl2 protein expression at 1.5 to 6 uM after 48 hrs by Western blot analysis; format: functional, cell-based; how it was run: as §2
B16-F10 [7] = assay: Induction of apoptosis in mouse B16F10 cells assessed as increase in Bax protein expression at 1.5 to 6 uM after 48 hrs by Western blot analysis; format: functional, cell-based; how it was run: as §2
[8] = Drug uptake in mouse B16F10 cell lysosomes at 4 uM after 1 hr by LysoTracker staining based confocal laser scanning microscopic method; format: ADME, subcellular, Lysosome; settings: b16-f10, 1 h
How it was run: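 Live B16F10 cells co-stained with the coumarin probe at 4 μM and LysoTracker Red, with DAPI nuclear counterstain. Imaged by confocal microscopy, probe visualized as green and lysosomes as red.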

[9] = Drug uptake in mouse B16F10 cell nucleus at 4 uM after 1 hr by DAPI staining based confocal laser scanning microscopic method; format: ADME, subcellular; settings: b16-f10, 1 h
[10] = Drug uptake in mouse B16F10 cell mitochondria at 4 uM after 1 hr by MitoTracker dye based confocal laser scanning microscopic method; format: ADME; settings: b16-f10, 1 h
How it was run: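 Live B16F10 cells incubated 1 h with the coumarin probe at 4 μM together with MitoTracker. Imaged by confocal laser scanning microscopy with probe excitation at 415 nm (green) and MitoTracker […] at 579 nm (red). Colocalization read from overlay of the two channels.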

B16-F10 [11] = assay: Induction of apoptosis in mouse B16F10 cells assessed as increase in caspase-9 protein expression at 1.5 to 6 uM after 48 hrs by Western blot analysis; format: functional, cell-based; how it was run: as §2
[12] = Drug uptake in mouse B16F10 cells after 15 mins by fluorescence microscopic method; format: ADME, cell-based; settings: b16-f10, 0.25 h
How it was run: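 Live B16F10 cells incubated with the coumarin-labelled probe (10 μM among several concentrations) over a time course. Intracellular fluorescence imaged by fluorescence microscopy. Probe excitation/emission maxima 415/475 nm.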

B16-F10 [13] = assay: Induction of mitochondrial membrane potential loss in mouse B16F10 cells at 1.5 to 6 uM after 48 hrs by JC-1 dye based flow cytometry; format: functional, cell-based
How it was run: (§3)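 B16F10 cells incubated 48 h with parent acid (0, 7.5, 15, 30 μM) or probe (0, 1.5, 3.0, 6.0 μM), then stained with JC-1. Percentage of cells with collapsed mitochondrial membrane potential determined by flow cytometry.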

[14] = Drug uptake in mouse B16F10 cells up to 50 uM after 1 hr by fluorescence microscopic method; format: ADME, cell-based; settings: b16-f10, 1 h
How it was run: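 Live B16F10 cells stained 1 h with the unconjugated coumarin dye at up to 50 μM as control. Intracellular fluorescence examined by microscopy.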

B16-F10 [15] = assay: Induction of mitochondrial membrane potential loss in mouse B16F10 cells at 7.5 uM after 48 hrs by JC-1 dye based flow cytometry (reference value: 1.79%); format: functional; how it was run: as §3
B16-F10 [16] = assay: Induction of apoptosis in mouse B16F10 cells assessed as increase in cytochrome-c protein expression at 7.5 to 30 uM after 48 hrs by Western blot analysis; format: functional, cell-based; how it was run: as §2
B16-F10 [17] = assay: Induction of apoptosis in mouse B16F10 cells assessed as increase in caspase-3 protein expression at 7.5 to 30 uM after 48 hrs by Western blot analysis; format: functional, cell-based; how it was run: as §2
B16-F10 [18] = assay: Induction of mitochondrial membrane potential loss in mouse B16F10 cells at 30 uM after 48 hrs by JC-1 dye based flow cytometry (reference value: 1.79%); format: functional; how it was run: as §3
B16-F10 [19] = assay: Induction of apoptosis in mouse B16F10 cells assessed as increase in caspase-9 protein expression at 7.5 to 30 uM after 48 hrs by Western blot analysis; format: functional, cell-based; how it was run: as §2
B16-F10 [20] = assay: Induction of mitochondrial membrane potential loss in mouse B16F10 cells at 15 uM after 48 hrs by JC-1 dye based flow cytometry (reference value: 1.79%); format: functional; how it was run: as §3
B16-F10 [21] = assay: Induction of apoptosis in mouse B16F10 cells assessed as increase in Bax protein expression at 7.5 to 30 uM after 48 hrs by Western blot analysis; format: functional, cell-based; how it was run: as §2
B16-F10 [22] = assay: Induction of apoptosis in mouse B16F10 cells assessed as decrease in Bcl2 protein expression at 7.5 to 30 uM after 48 hrs by Western blot analysis; format: functional, cell-based; how it was run: as §2

IC50 (B16-F10 [2])	IC50 (MCF7)	Compound	IC50 [1]	also measured
30 µM	24.2 µM	C=C(C)[C@@H]1CC[C@]2(C(=O)O)CC[C@]3(C)[C@H](CC[C@@H]4[C@@]5(C)CC[C@H](O)[C@@](C)(COC(=O)CCC(=O)OCCOCCOCCOC(=O)c6cc7ccc(N(CC)CC)cc7oc6=O)[C@@H]5CC[C@]43C)[C@@H]12	19.4 µM	
4.07 µM	6.26 µM	C=C(C)[C@@H]1CC[C@]2(C(=O)O)CC[C@]3(C)[C@H](CC[C@@H]4[C@@]5(C)CC[C@H](O)[C@@](C)(COC(=O)CCC(=O)NCCNC(=O)c6cc7ccc(N(CC)CC)cc7oc6=O)[C@@H]5CC[C@]43C)[C@@H]12	11.7 µM	Activity (B16-F10 [3]): Active; Drug uptake [4]: Active; Activity (B16-F10 [5]): Active; Activity (B16-F10 [6]): Active; Activity (B16-F10 [7]): Active; Drug uptake [8]: Not Active; Drug uptake [9]: Not Active; Drug uptake [10]: Active; Activity (B16-F10 [11]): Active; Drug uptake [12]: Dose-dependent effect; Activity (B16-F10 [13]): Active
> 100 µM		CCN(CC)c1ccc2cc(C(=O)NCCNC(=O)CCC(=O)O)c(=O)oc2c1		Drug uptake [14]: Not Active
7.77 µM	9.7 µM	C=C(C)[C@@H]1CC[C@]2(C(=O)O)CC[C@]3(C)[C@H](CC[C@@H]4[C@@]5(C)CC[C@H](O)[C@@](C)(COC(=O)CCC(=O)NCCCCNC(=O)c6cc7ccc(N(CC)CC)cc7oc6=O)[C@@H]5CC[C@]43C)[C@@H]12	17.6 µM	
10.5 µM	18.1 µM	C=C(C)[C@@H]1CC[C@]2(C(=O)O)CC[C@]3(C)[C@H](CC[C@@H]4[C@@]5(C)CC[C@H](O)[C@@](C)(COC(=O)CCC(=O)OCCNC(=O)c6cc7ccc(N(CC)CC)cc7oc6=O)[C@@H]5CC[C@]43C)[C@@H]12	25.1 µM	
5.25 µM	8.16 µM	C=C(C)[C@@H]1CC[C@]2(C(=O)O)CC[C@]3(C)[C@H](CC[C@@H]4[C@@]5(C)CC[C@H](O)[C@@](C)(COC(=O)COCCOCCNC(=O)c6cc7ccc(N(CC)CC)cc7oc6=O)[C@@H]5CC[C@]43C)[C@@H]12	10.8 µM	
35.5 µM	30.5 µM	C=C(C)[C@@H]1CC[C@]2(C(=O)O)CC[C@]3(C)[C@H](CC[C@@H]4[C@@]5(C)CC[C@H](O)[C@@](C)(COC(=O)CCC(=O)OCCOCCOC(=O)c6cc7ccc(N(CC)CC)cc7oc6=O)[C@@H]5CC[C@]43C)[C@@H]12	21.4 µM	
12.3 µM	37.8 µM	C=C(C)[C@@H]1CC[C@]2(C(=O)O)CC[C@]3(C)[C@H](CC[C@@H]4[C@@]5(C)CC[C@H](O)[C@@](C)(COC(=O)CCCCCNC(=O)c6cc7ccc(N(CC)CC)cc7oc6=O)[C@@H]5CC[C@]43C)[C@@H]12	79.7 µM	
11.3 µM	18.1 µM	C=C(C)[C@@H]1CC[C@]2(C(=O)O)CC[C@]3(C)[C@H](CC[C@@H]4[C@@]5(C)CC[C@H](O)[C@@](C)(COC(=O)CCCNC(=O)c6cc7ccc(N(CC)CC)cc7oc6=O)[C@@H]5CC[C@]43C)[C@@H]12	27.8 µM	
11.8 µM	19.7 µM	C=C(C)[C@@H]1CC[C@]2(C(=O)O)CC[C@]3(C)[C@H](CC[C@@H]4[C@@]5(C)CC[C@H](O)[C@@](C)(COC(=O)CCC(=O)OCCOC(=O)c6cc7ccc(N(CC)CC)cc7oc6=O)[C@@H]5CC[C@]43C)[C@@H]12	23.8 µM	
11.5 µM	19.9 µM	C=C(C)[C@@H]1CC[C@]2(C(=O)O)CC[C@]3(C)[C@H](CC[C@@H]4[C@@]5(C)CC[C@H](O)[C@@](C)(COC(=O)CCC(=O)NCCOC(=O)c6cc7ccc(N(CC)CC)cc7oc6=O)[C@@H]5CC[C@]43C)[C@@H]12	24 µM	

Compound	IC50 (B16-F10 [2])	IC50 (MCF7)	IC50 [1]	also measured
C=C(C)[C@@H]1CC[C@]2(C(=O)O)CC[C@]3(C)[C@H](CC[C@@H]4[C@@]5(C)CC[C@H](O)[C@@](C)(CO)[C@@H]5CC[C@]43C)[C@@H]12	24.5 µM	20.8 µM	31.5 µM	Activity (B16-F10 [15]): 10.57%; Activity (B16-F10 [16]): Active; Activity (B16-F10 [17]): Active; Activity (B16-F10 [18]): 42.87%; Activity (B16-F10 [19]): Active; Activity (B16-F10 [20]): 22.85%; Activity (B16-F10 [21]): Active; Activity (B16-F10 [22]): Active
COc1cccc2c1C(=O)c1c(O)c3c(c(O)c1C2=O)C[C@@](O)(C(=O)CO)C[C@@H]3O[C@H]1C[C@H](N)[C@H](O)[C@H](C)O1 [DOXORUBICIN]	0.19 µM	0.15 µM	0.21 µM	
